Test results as given in ChEMBL document CHEMBL1151801, “Synthesis of new indeno[1,2-e]pyrimido[4,5-b][1,4]diazepine-5,11-diones as potential antitumor agents” (2008).

Legend:
Type in all cases: functional
CAKI-1 = assay: Antitumor activity against human Caki1 cells after 48 hrs by SRB assay; conditions: CAKI-1, 48 h
Method in brief: (§1)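 NCI in vitro human tumor cell line screen. Cells were exposed continuously to compound for 48 h at five concentration levels (100, 10, 1.0, 0.1 and 0.01). Growth was estimated by sulforhodamine B protein staining. GI50 is the concentration giving a 50% reduction in net protein increase relative to control cells over the incubation.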

A498 = assay: Antitumor activity against human A498 cells after 48 hrs by SRB assay; conditions: A498, 48 h; method in brief: as §1
786-0 = assay: Antitumor activity against human 786-0 cells after 48 hrs by SRB assay; conditions: 786-0, 48 h; method in brief: as §1
SK-OV-3 = assay: Antitumor activity against human SKOV3 cells after 48 hrs by SRB assay; conditions: SK-OV-3, 48 h; method in brief: as §1
OVCAR-8 = assay: Antitumor activity against human OVCAR8 cells after 48 hrs by SRB assay; conditions: OVCAR-8, 48 h; method in brief: as §1
OVCAR-4 = assay: Antitumor activity against human OVCAR4 cells after 48 hrs by SRB assay; conditions: OVCAR-4, 48 h; method in brief: as §1
OVCAR-3 = assay: Antitumor activity against human OVCAR-3 cells after 48 hrs by SRB assay; conditions: OVCAR-3, 48 h; method in brief: as §1
IGROV-1 = assay: Antitumor activity against human IGROV1 cells after 48 hrs by SRB assay; conditions: IGROV-1, 48 h; method in brief: as §1
U-251 = assay: Antitumor activity against human U251 cells after 48 hrs by SRB assay; conditions: U-251, 48 h
Method in brief: (§2)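 NCI in vitro human tumor cell line screen. Continuous 48 h drug exposure at five concentrations (100, 10, 1.0, 0.1 and 0.01 µM). Cell growth estimated by sulforhodamine B protein staining. GI50 defined as the concentration giving 50% reduction in net protein increase versus control cells over the incubation.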

SNB-75 = assay: Antitumor activity against human SNB75 cells after 48 hrs by SRB assay; conditions: SNB-75, 48 h; method in brief: as §1
SF-539 = assay: Antitumor activity against human SF539 cells after 48 hrs by SRB assay; conditions: SF-539, 48 h; method in brief: as §1
ACHN = assay: Antitumor activity against human ACHN cells after 48 hrs by SRB assay; method in brief: as §1
SF-295 = assay: Antitumor activity against human SF295 cells after 48 hrs by SRB assay; conditions: SF-295, 48 h; method in brief: as §1
SF-268 = assay: Antitumor activity against human SF268 cells after 48 hrs by SRB assay; conditions: SF-268, 48 h; method in brief: as §1
SW-620 = assay: Antitumor activity against human SW620 cells after 48 hrs by SRB assay; conditions: SW-620, 48 h; method in brief: as §2
KM12 = assay: Antitumor activity against human KM12 cells after 48 hrs by SRB assay; conditions: KM12, 48 h; method in brief: as §1
HT-29 = assay: Antitumor activity against human HT-29 cells after 48 hrs by SRB assay; conditions: HT-29, 48 h; method in brief: as §1
HCT-15 = assay: Antitumor activity against human HCT15 cells after 48 hrs by SRB assay; conditions: HCT-15, 48 h; method in brief: as §1
HCT-116 = assay: Antitumor activity against human HCT116 cells after 48 hrs by SRB assay; conditions: HCT-116, 48 h; method in brief: as §1
COLO 205 = assay: Antitumor activity against human COLO205 cells after 48 hrs by SRB assay; conditions: COLO 205, 48 h; method in brief: as §1
NCI-H522 = assay: Antitumor activity against human NCI-H522 cells after 48 hrs by SRB assay; conditions: NCI-H522, 48 h; method in brief: as §1
NCI-H322M = assay: Antitumor activity against human NCI-H322M cells after 48 hrs by SRB assay; method in brief: as §1
NCI-H23 = assay: Antitumor activity against human NCI-H23 cells after 48 hrs by SRB assay; conditions: NCI-H23, 48 h; method in brief: as §1
NCI-H226 = assay: Antitumor activity against human NCI-H226 cells after 48 hrs by SRB assay; conditions: NCI-H226, 48 h; method in brief: as §1
HOP-92 = assay: Antitumor activity against human HOP92 cells after 48 hrs by SRB assay; conditions: HOP-92, 48 h; method in brief: as §1
MOLT-4 = assay: Antitumor activity against human MOLT4 cells after 48 hrs by SRB assay; conditions: MOLT-4, 48 h; method in brief: as §1
K562 = assay: Antitumor activity against human K562 cells after 48 hrs by SRB assay; conditions: K562, 48 h; method in brief: as §1
HL-60(TB) = assay: Antitumor activity against human HL-60(TB) cells after 48 hrs by SRB assay; conditions: HL-60, 48 h; method in brief: as §1
CCRF-CEM = assay: Antitumor activity against human CCRF-CEM cells after 48 hrs by SRB assay; method in brief: as §1
UO-31 = assay: Antitumor activity against human UO31 cells after 48 hrs by SRB assay; conditions: UO-31, 48 h; method in brief: as §2
DU-145 = assay: Antitumor activity against human DU145 cells after 48 hrs by SRB assay; conditions: DU-145, 48 h; method in brief: as §1
MCF7 = assay: Antitumor activity against human MCF7 cells after 48 hrs by SRB assay; conditions: MCF7, 48 h; method in brief: as §1
NCI/ADR-RES = assay: Antitumor activity against human NCI/ADR-RES cells after 48 hrs by SRB assay; method in brief: as §1
MDA-MB-231 = assay: Antitumor activity against human MDA-MB-231 cells after 48 hrs by SRB assay; conditions: MDA-MB-231, 48 h; method in brief: as §1
[1] = Antitumor activity against human Hs 578T cells after 48 hrs by SRB assay; method in brief: as §1
MDA-MB-435 = assay: Antitumor activity against human MDA-MB-435 cells after 48 hrs by SRB assay; conditions: MDA-MB-435, 48 h; method in brief: as §1
T47D = assay: Antitumor activity against human T47D cells after 48 hrs by SRB assay; method in brief: as §2
[2] = read-out: LC50 (the source's name)

Structure (SMILES): CSc1nc2c(c(=O)[nH]1)NC1=C(C(=O)c3ccccc31)C(c1ccc(F)cc1)N2 (centres undefined)
- GI50 (CAKI-1): 3.3 µM
- LC50 (CAKI-1): > 100 µM
- GI50 (A498): 4.88 µM
- LC50 (A498): 57.7 µM
- GI50 (786-0): 12.4 µM
- CC50 (786-0; [2]): 60.4 µM
- GI50 (SK-OV-3): 14.1 µM
- LC50 (concentration killing 50% of cells) (SK-OV-3): > 100 µM
- GI50 (OVCAR-8): 13.1 µM
- LC50 (concentration causing 50% net cell kill) (OVCAR-8): 95.2 µM
- GI50 (OVCAR-4): 15.4 µM
- CC50 (OVCAR-4; [2]): > 100 µM
- GI50 (OVCAR-3): 3.38 µM
- CC50 (OVCAR-3; [2]): 61.8 µM
- GI50 (IGROV-1): 11.3 µM
- CC50 (IGROV-1; [2]): > 100 µM
- GI50 (U-251): 5.43 µM
- CC50 (U-251; [2]): 48.6 µM
- GI50 (SNB-75): 1.46 µM
- LC50 (SNB-75): > 100 µM
- GI50 (SF-539): 8.9 µM
- LC50 (concentration killing 50% of cells) (SF-539): 92 µM
- GI50 (ACHN): 11.6 µM
- CC50 (ACHN; [2]): > 100 µM
- GI50 (SF-295): 3.67 µM
- CC50 (SF-295; [2]): > 100 µM
- GI50 (SF-268): 12.7 µM
- CC50 (SF-268; [2]): > 100 µM
- GI50 (SW-620): 4.48 µM
- LC50 (SW-620): > 100 µM
- GI50 (KM12): 3.77 µM
- CC50 (KM12; [2]): 39.5 µM
- GI50 (HT-29): 3.36 µM
- LC50 (HT-29): 35.1 µM
- GI50 (HCT-15): 4.57 µM
- LC50 (concentration killing 50% of starting cells) (HCT-15): > 100 µM
- GI50 (HCT-116): 7.23 µM
- LC50 (50% lethal concentration) (HCT-116): 44.7 µM
- GI50 (COLO 205): 13 µM
- CC50 (COLO 205; [2]): > 100 µM
- GI50 (NCI-H522): 3.17 µM
- CC50 (NCI-H522; [2]): > 100 µM
- GI50 (NCI-H322M): 13.9 µM
- CC50 (NCI-H322M; [2]): > 100 µM
- GI50 (NCI-H23): 13.5 µM
- LC50 (NCI-H23): > 100 µM
- GI50 (NCI-H226): 15.3 µM
- LC50 (NCI-H226): > 100 µM
- GI50 (HOP-92): 9.52 µM
- LC50 (HOP-92): > 100 µM
- GI50 (MOLT-4): 19.5 µM
- LC50 (MOLT-4): > 100 µM
- GI50 (K562): 4.05 µM
- LC50 (K562): > 100 µM
- GI50 (HL-60(TB)): 6.54 µM
- LC50 (HL-60(TB)): > 100 µM
- GI50 (CCRF-CEM): 8.16 µM
- CC50 (CCRF-CEM; [2]): > 100 µM
- GI50 (UO-31): 16.3 µM
- CC50 (UO-31; [2]): > 100 µM
- GI50 (DU-145): 16.2 µM
- CC50 (DU-145; [2]): > 100 µM
- GI50 (MCF7): 5.18 µM
- LC50 (concentration causing 50% net cell kill) (MCF7): > 100 µM
- GI50 (NCI/ADR-RES): 6.42 µM
- LC50 (NCI/ADR-RES): > 100 µM
- GI50 (MDA-MB-231): 12.6 µM
- LC50 (lethal concentration, 50% net cell kill) (MDA-MB-231): > 100 µM
- GI50 [1]: 5.85 µM
- CC50 [1, 2]: > 100 µM
- GI50 (MDA-MB-435): 1.65 µM
- LC50 (MDA-MB-435): > 100 µM
- GI50 (T47D): 14.2 µM
- CC50 (T47D; [2]): > 100 µM
